# PubChem BioAssay
# A number with no mark means an inactive call. Records with an inconclusive call do not appear. Active and inactive are the calls of the source.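 The calls were made as follows, unless noted: active = viability increase at or above a cutoff of the median across tested compounds plus 3 SD (cut at about 8.5% in these data, passing the limit was not always enough); inconclusive = some gains above the cutoff, reason not given; inactive = the rest.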
# What was measured:
# [1] = S. cerevisiae growth inhibition in permissive medium (OD615), pilot counter-assay for S. cerevisiae lifespan shortening project, permissive growth control (AID 705;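 active = growth inhibition above 25% in both replicates, a cutoff set 3 SD above the mean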); details: OD615, 24 h, at 10 µM, hits give high values
# Summary of the method: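 assay system = Saccharomyces cerevisiae strain carrying genetically modified DeaD replicative-lifespan system | technique = absorbance (optical density) at 615 nm | buffer or medium = permissive raffinose/galactose medium | timing = cells pre-grown 4 h, then 24 h compound exposure, 30 °C humidified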
# [2] = S. cerevisiae growth inhibition in restrictive medium, OD615, pilot screen, restrictive growth control, yeast lifespan reduction project (AID 706;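 active = growth inhibition above a set limit, 3 SD over mean compound inhibition, in both replicates, cut at about 43% in these data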;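 also: modified DeaD lifespan yeast strain shifted to restrictive glucose medium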); details: OD615, 48 h, at 10 µM, hits give high values
# Summary of the method: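 System: modified S. cerevisiae. Buffer or medium: CSMM-D glucose medium. Incubation: 4 h pre-growth plus 48 h compound exposure, 30 °C. Detection: absorbance (optical density) measured at 615 nm.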
# [3] = doxorubicin toxicity protection in MRP-1 cells – H69AR cells, CellTiter-Glo, duplicate, MRP-1 activator project, pilot screen (AID 807); details: H69AR viability with doxorubicin, CellTiter-Glo luminescence; at 10 µM; hits give high values;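 also: compound pretreatment 18-22 h then 72 h combined with doxorubicin; 0% = doxorubicin alone and 100% = vehicle without doxorubicin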
# [4] = viability of HCT116 without oncogenic beta-catenin – human colon tumor cells, pilot screen (AID 823;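 active = cell viability at or below a set limit in both duplicate runs, the limit being the all-compound median minus 4 SD, cut at about 23% in these data, passing the limit was not always enough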;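 also: 0% = wells killed by 20 µM Hyamine and 100% = untreated DMSO cell wells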); details: HCT116 beta-catenin knockout viability, CellTiter-Glo, 60 h; at 10 µM; hits give low values
# [5] = viability of PTEN-null HCT116 cells – cell-based, HCT116 clonal line, CellTiter-Glo, pilot screen (AID 824;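 active = viability at or below 27.92% in each of two runs, the all-compound median minus 4 SD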;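 also: 0% = 20 µM Hyamine control and 100% = vehicle cell control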); details: HCT116 PTEN-deleted viability, 60 h, at 10 µM, hits give low values
# [6] = RAM pathway blockade in budding yeast – dse1pr::URA3 reporter, 5-FOA selection, pilot screen (AID 869;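 active = inhibition over a set limit, the all-compound mean plus 3 SD, in both replicate runs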;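 also: 0% = DMSO wells with no growth and 100% = 10 µM 1-NA-PP1 with full growth; RAM network block rescues cells from 5-FOA so hits raise OD615 growth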); details: S. cerevisiae dse1pr::URA3 5-FOA growth, OD615, 2 d; at 10 µM; hits give high values; strain carries analog-sensitive mutant Cbk1 kinase
# [7] = RAM signaling pathway blockade in yeast – S. cerevisiae, Pdr1DBD-CYC8 efflux-inhibited sensitized strain, primary screen (AID 1298;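 active = RAM network inhibition above 8.4% in each of two replicates, 3 SD over the compound average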;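 also: 0% = DMSO untreated cells without growth and 100% = 10 µM 1-NA-PP1 full growth; higher means more yeast growth rescued from 5-FOA killing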); details: S. cerevisiae cbk1-as DSE1-URA3 strain, 5-FOA growth OD615, 2 d; at 50 µM; hits give high values
Compound,growth inhibition [1],growth inhibition [2],viability increase [3] [%],viability [4] [%],viability [5] [%],inhibition [6] [%],RAM network inhibition [7] [%]
COc1ccccc1NC(=O)C1=C(C)NC(=O)NC1c1cccc(OC)c1OC (stereo not drawn),-3.89%,2.57%,-2.1,104,94.8,0.545,3.58
Cc1cc(C)n(C(=O)CCCC(=O)n2nc(C)cc2C)n1,-10.5%,-10.9%,-1.19,105,97.4,1.19,2.92
CC1CCN(c2nnc(N3CCC(C)CC3)c3ccccc23)CC1,-19.1%,-14.8%,-3.17,84,81.8,1.98,4.58
CCCCC(CC)CNC(=O)CCS(=O)(=O)c1cccc2nonc12 (stereo not drawn),1.79%,-0.105%,-0.88,92.2,91.4,2.17,3.63
O=C1c2cccnc2C(=O)N1Cc1cccs1,-1.61%,-4.64%,-0.5,98.5,102,1.4,0.21
Cn1c(Cn2c(=O)sc3ccccc32)nnc1SCC(=O)N1CCOCC1,-13.2%,-28%,-1.17,103,99.2,2.92,3.55
COC(=O)C1C2C=CC3(CN(C(C)C)C(=O)C13)O2 (stereo not drawn),-11.7%,-17.2%,-1.07,106,102,-0.215,1.89
CP(=O)(COC(=O)c1ccccc1)COC(=O)c1ccccc1,-20.8%,-19%,-0.63,100,96.5,3.13,1.26
COc1ccc(CCNC(=O)c2cnccn2)cc1,-10.1%,-2.55%,0.3,102,87.2,3.53,2.5
COc1ccc(OC)c(S(=O)(=O)NCc2cn3c(C)csc3n2)c1,-10.1%,5.41%,-1.77,103,96.5,0.045,5.95
O=C(NCCc1cn2ccsc2n1)c1cccs1,-14.1%,-12.4%,-1.75,105,102,1.29,3.51
O=C(c1cc(-c2ccc(O)cc2)on1)N1CCc2ccccc2C1,-16.4%,15.6%,-4.4,93,91.1,0.875,-2.87
Cc1nc2sc(C(c3ccco3)N3CCN(c4ccc(F)cc4)CC3)c(O)n2n1 (stereo not drawn),0.055%,-7.21%,-0.62,107,99.9,1.52,3.54
Cc1ccc(O)c(C(=O)CC(=O)c2cccc(F)c2)c1,35.8% (active),50% (active),-7.04,40.6,47.4,-0.695,-1.45
CC1(C)C(c2ccccc2)=[N+]([O-])CN1O,1.85%,9.78%,-2.5,107,96.3,-0.14,-0.11
O=C(CSc1nnc(-c2cccnc2)n1Cc1ccco1)c1ccc(Br)cc1,1.25%,32.4%,-1.99,79.9,86.8,0.005,10
COc1ccc(-n2nnc3c(=O)n(CC(=O)N4CCC(Cc5ccccc5)CC4)cnc32)cc1,0.065%,-3.95%,-1.03,80.2,80.3,2.54,5.24
Cc1ccc(-c2noc(CSc3nnnn3-c3ccccc3)n2)cc1,-16.9%,9.4%,2.8,88.1,97.8,1.95,7.44
Nc1nc2n(n1)C(c1ccco1)CC(c1ccc(F)cc1)N2 (stereo not drawn),-0.245%,11.6%,1.69,98.4,101,0.45,4.49
CCCn1cc(S(=O)(=O)CC(=O)NC2CCCCC2)c2ccccc21,-1.69%,-0.78%,-0.07,93.2,101,1.39,2.24
CC(C)OC(=O)C1C2C=CC3(CN(C(C)c4ccc(Br)cc4)C(=O)C13)O2 (stereo not drawn),-19.3%,-19.3%,-2.07,96.8,94.1,0.395,6.84
CCN(CC)CCN1C(=O)C2C3c4ccccc4C(c4ccccc43)C2C1=O (stereo not drawn),-2.27%,-2.01%,-2.46,96.5,95.4,0.035,1.71
Cc1nc2sc(C(c3cccs3)N3CCN(c4cccc(Cl)c4)CC3)c(O)n2n1 (stereo not drawn),-5.61%,2.47%,2.07,93.7,83.5,2.32,5.45
COc1cccc2c(=O)c(C/C=C(/C)Cl)c(C)[nH]c12,-2.8%,5.71%,-2.38,97.5,91.6,0.075,-0.16
